Rows were chosen to be rich in hits. Some 1.4% of all compounds tested hit in one or more screens of this group.
HTR5A ag ctr – HTR5A agonists in luminescence cell assay, primary screen, counter-screen for OPRM1-OPRD1 heterodimer agonist project, full-deck HTS. 5-hydroxytryptamine receptor 5A (Homo sapiens), P47898. cell-based. activation, % at 9.3 µM. 340,000 tested, 0.61% active. AID 504692, 2011; in the data active = activation mostly above about 9.5%, no sharp cut-off; inactive = mostly below about 7.6%
Arr AP2 block – inhibitors of beta-arrestin/AP2 binding, primary screen, biochemical, GPCR trafficking, flow cytometry; 340,000 tested, 0.31% active; FITC-arrestin peptide / GST-AP2 beads; AP2 beta2 appendage carries R879A mutation; beta-arrestin 1 C-terminal peptide binding to AP2 beta2-adaptin appendage (human); AID 504490, 2011; inhibition, % at 10 µM;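 active = inhibition above a set limit, near 3 SD of compounds lacking own fluorescence, cut at about 54% in these data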
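System: GST-AP2 R879A glutathione beads; medium: PBS, Tween 20 0.05%, BSA 0.1%; reagent: fluorescein-tagged arrestin peptide at 50 nM final; schedule: pre-incubation 12 min, peptide binding 1 h, room temperature; detection: flow cytometry, FL1 (488/535 nm); read-out: inhibition as reduced fluorescein signal on beads, percent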
DAGLB inhibitor – DAGLB lipase inhibitors, primary screen, biochemical, fluorescence, HTS | Diacylglycerol lipase-beta (Homo sapiens), Q8NCG7 | HEK293T DAGLB membrane lysate, EnzChek fluorogenic substrate | inhibition, % at 5.17 µM | 340,000 tested, 0.059% active | AID 504411, 2011; in the data active = inhibition above about 34%
OPRM1-OPRD1 inv – inverse agonists of MOR-DOR heterodimerization, primary screen, cell-based, luminescence; Mu-type opioid receptor (Homo sapiens) + Delta-type opioid receptor (Homo sapiens), …; cell-based MOR-DOR heterodimer luminescence, inverse agonism; inhibition, % at 9.3 µM; 340,000 tested, 0.21% active; in the data active = inhibition above about 22%, passing the limit was not always enough
HTR5A inv ag – HTR5A inverse agonists in luminescence cell assay, primary screen, counter-screen for OPRM1-OPRD1 heterodimer inverse agonist project, full-deck HTS. inhibition, % at 9.3 µM. HTR5A cell line, inverse agonism. 340,000 tested, 0.083% active; in the data active = inhibition mostly above about 23%, no sharp cut-off; inactive = mostly below about 18%
OPRM1-OPRD1 ag – agonists of OPRM1-OPRD1 heterodimerization, primary screen, cell-based, luminescence; activation, % at 9.3 µM; 340,000 tested, 0.3% active; Mu-type opioid receptor (Homo sapiens) + Delta-type opioid receptor (Homo sapiens), …; cells; AID 504326, 2011; in the data active = activation above about 18%
Arr AP2 CP1 – inhibitors of arrestin peptide binding to AP2, confirmation, biochemical, cherry pick 1, flow cytometry beads | shares compounds with Arr AP2 block | GST-AP2 beads, FITC arrestin peptide binding; GST-fused beta2-adaptin appendage, R879A mutant | inhibition, % at 10 µM | 1,300 tested, 2% active | AID 504908, 2011;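 active = inhibition above a set limit, roughly 3 SD of non-fluorescent compound noise, cut at about 38% in these data; inactive = inhibition at or below that limit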;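 also: loss of bead fluorescence from 50 nM FITC arrestin peptide bound to appendage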
Target sequence (P63010 whole entry, looked up, the tested form may be a part, one chain of several): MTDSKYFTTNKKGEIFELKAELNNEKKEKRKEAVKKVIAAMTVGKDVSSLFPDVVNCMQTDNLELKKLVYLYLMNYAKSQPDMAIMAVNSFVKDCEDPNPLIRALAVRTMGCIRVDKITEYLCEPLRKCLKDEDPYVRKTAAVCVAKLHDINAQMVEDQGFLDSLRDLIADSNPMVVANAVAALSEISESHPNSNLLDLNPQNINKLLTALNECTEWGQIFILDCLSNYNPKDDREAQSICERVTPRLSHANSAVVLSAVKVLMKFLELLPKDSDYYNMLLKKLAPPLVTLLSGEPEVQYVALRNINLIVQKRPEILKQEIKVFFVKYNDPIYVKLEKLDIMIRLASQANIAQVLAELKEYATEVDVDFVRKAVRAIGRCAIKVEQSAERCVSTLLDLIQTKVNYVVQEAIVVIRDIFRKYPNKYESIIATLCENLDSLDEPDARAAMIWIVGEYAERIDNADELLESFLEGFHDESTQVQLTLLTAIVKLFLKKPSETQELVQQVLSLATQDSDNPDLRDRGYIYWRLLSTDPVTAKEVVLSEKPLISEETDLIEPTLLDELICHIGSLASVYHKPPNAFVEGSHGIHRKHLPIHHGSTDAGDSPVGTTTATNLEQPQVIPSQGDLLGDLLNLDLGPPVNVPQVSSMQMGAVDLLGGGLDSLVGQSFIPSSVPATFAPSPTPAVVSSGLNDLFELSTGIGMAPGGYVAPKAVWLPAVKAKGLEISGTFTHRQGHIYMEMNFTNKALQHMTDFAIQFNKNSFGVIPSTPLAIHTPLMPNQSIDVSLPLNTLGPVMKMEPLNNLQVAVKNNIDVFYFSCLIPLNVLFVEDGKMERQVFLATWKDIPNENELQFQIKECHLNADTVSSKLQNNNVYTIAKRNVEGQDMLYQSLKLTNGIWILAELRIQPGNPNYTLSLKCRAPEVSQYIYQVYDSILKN
GST GSH counter – GST-fluorescein capture on glutathione beads, confirmation, artefact control for arrestin-AP2 inhibitor project, biochemical, cherry pick 1, flow cytometry; shares compounds with Arr AP2 block; GST-fluorescein binding to GSH beads, fluorescence, counter-screen; inhibition, % at 10 µM; 1,300 tested, 2% active; AID 588338, 2011;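 active = inhibition above 50%, about 3 SD of the inhibition seen with non-fluorescent compounds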;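 also: fluorescein maleimide labelled GST captured on 4 micron glutathione beads; higher means more loss of bead fluorescence from quenching or blocked binding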
Each line names hits and unclear results; the compound was inactive in the other large screens (follow-up assays come after a bar, where shown).

COc1cc(OC)cc(C(=O)N[C@H](C(=O)Nc2nc(-c3cc(OC)ccc3OC)cs2)C(C)C)c1	Arr AP2 block 58.3 | Arr AP2 CP1 inactive | GST GSH counter inactive
COc1ccc(NC(=O)Nc2cnccn2)c(OC)c1	none | Arr AP2 CP1 inactive | GST GSH counter inactive
CNC(=S)N1CCC(NC(=O)C23CC4CC(CC(C4)C2)C3)CC1	Arr AP2 block 56.4 (no result: HTR5A ag ctr, DAGLB inhibitor, OPRM1-OPRD1 inv, HTR5A inv ag, OPRM1-OPRD1 ag) | Arr AP2 CP1 inactive | GST GSH counter inactive
COc1ccc(S(=O)(=O)N(C)C[C@@H]2OCc3cnnn3CCCC(=O)N([C@@H](C)CO)C[C@@H]2C)cc1	none (no result: HTR5A ag ctr, Arr AP2 block, OPRM1-OPRD1 inv, HTR5A inv ag, OPRM1-OPRD1 ag)
CCN(CC)CCNc1c(C)cc(CO)c(Cl)c1C	none (no result: HTR5A ag ctr, Arr AP2 block, OPRM1-OPRD1 inv, HTR5A inv ag, OPRM1-OPRD1 ag)
CCOc1cc(C(=O)Nc2ccc3c4c(cccc24)C(=O)N3CC)cc(OCC)c1OCC	none
O=C(COc1ccc(S(=O)(=O)N2CCOCC2)cc1)NCCc1ccc(Cl)cc1	none (no result: HTR5A ag ctr, Arr AP2 block, OPRM1-OPRD1 inv, HTR5A inv ag, OPRM1-OPRD1 ag)
O=C(CCC(=O)N1CCCCC1)Nc1ccc(Cl)c(Cl)c1	Arr AP2 block 84.8 | Arr AP2 CP1 inactive | GST GSH counter inactive
Cc1ccc(F)cc1NC(=O)C1CC(=O)N(Cc2ccccc2)C1 (stereo unspecified)	none (no result: HTR5A ag ctr, Arr AP2 block, OPRM1-OPRD1 inv, HTR5A inv ag, OPRM1-OPRD1 ag)
COc1ccc(C)cc1NC(=O)Nc1cnccn1	none | Arr AP2 CP1 inactive | GST GSH counter inactive
Cc1nc2ccc(F)cc2cc1C(=O)NCC1CCCO1 (stereo unspecified)	Arr AP2 block 104.8 | Arr AP2 CP1 inactive | GST GSH counter inactive
CCOc1ccc(C(=O)NC(=S)Nc2ccc(NC(=O)c3ccco3)c(C)c2)cc1[N+](=O)[O-]	Arr AP2 block 100 | Arr AP2 CP1 inactive | GST GSH counter inactive
O=c1ccn(Cc2ccccc2)c2ccccc12	none
Cc1ccccc1C(=O)Nc1ccc2c(c1)OCCO2	none
CCOc1ccccc1CNn1cnnc1SCC(=O)NC(C)(C)C	none (no result: HTR5A ag ctr, Arr AP2 block, OPRM1-OPRD1 inv, HTR5A inv ag, OPRM1-OPRD1 ag)
Cc1nc(NCCN2CCOCC2)c2oc3ccccc3c2n1	Arr AP2 block 54.9 | Arr AP2 CP1 inactive | GST GSH counter inactive
Cc1cccc(NC(=O)CN2CCN(C(=O)c3ccc(-c4nc5ccccc5s4)o3)CC2)c1C	Arr AP2 block 59.5 | Arr AP2 CP1 inactive | GST GSH counter inactive
Cc1ccc(C2CC(c3cccs3)=NN2C(=O)CSc2nc3ccccc3o2)cc1 (stereo unspecified)	Arr AP2 block 61.6 | Arr AP2 CP1 inactive | GST GSH counter inactive
Cc1cc(S(=O)(=O)NC(C)C)ccc1OCC(=O)Nc1ccc2c(c1)OCCO2	Arr AP2 block 63 | Arr AP2 CP1 inactive | GST GSH counter inactive
Cc1ccc(S(=O)(=O)N2CCCCC2)cc1NC(=O)c1ccncc1	none | Arr AP2 CP1 inactive | GST GSH counter inactive
O=C(Nc1ccc2c(c1)OCCO2)c1coc2ccccc2c1=O	Arr AP2 block 89.4 | Arr AP2 CP1 inactive | GST GSH counter inactive
Cn1c(N)c(C(=O)COC(=O)c2ccccn2)c(=O)n(C)c1=O	none | Arr AP2 CP1 inactive | GST GSH counter inactive
COc1ccc(OC)c(-c2csc(NC(=O)CN3C(=O)NC4(CCCC4)C3=O)n2)c1	Arr AP2 block 67.7 | Arr AP2 CP1 inactive | GST GSH counter inactive
Cc1cccc2cc(/C=C3\N=C(c4ccccc4)OC3=O)c(N3CCOCC3)nc12	Arr AP2 block 67.3 | Arr AP2 CP1 inactive | GST GSH counter inactive
Cc1ccc(NC(=O)c2cc(-c3ccc(F)cc3)on2)cc1C	none
CCOC(=O)C1(Cc2cccc(Cl)c2)CCCN(C(=O)CN2C(=O)CSC2=O)C1 (stereo unspecified)	Arr AP2 block 61.7 | Arr AP2 CP1 inactive | GST GSH counter inactive
O=C(NCC(F)(F)F)N1CCOCC1	Arr AP2 block 68.1 | Arr AP2 CP1 inactive | GST GSH counter inactive
O=C(COc1ccccc1Br)NC(=O)NC1CCCC1	Arr AP2 block 55.8 | Arr AP2 CP1 inactive | GST GSH counter inactive
Cn1c(N)c(C(=O)COC(=O)c2ccccc2C(F)(F)F)c(=O)n(C)c1=O	none | Arr AP2 CP1 inactive | GST GSH counter inactive
COc1ccc(NC(=O)/C(=C\c2cc(OC)c(OC)cc2[N+](=O)[O-])NC(=O)c2ccccc2)cc1	Arr AP2 block 59.8 | Arr AP2 CP1 inactive | GST GSH counter inactive
CCC(C(=O)NCc1ccco1)N(Cc1cccs1)C(=O)CNS(=O)(=O)c1ccccc1 (stereo unspecified)	Arr AP2 block 54.7 | Arr AP2 CP1 inactive | GST GSH counter inactive
CC/C(=N\NC(=S)NC(C)C)c1ccc(OC)c(OC)c1	Arr AP2 block 55.6 (no result: HTR5A ag ctr, DAGLB inhibitor, OPRM1-OPRD1 inv, HTR5A inv ag, OPRM1-OPRD1 ag) | Arr AP2 CP1 inactive | GST GSH counter inactive
COc1ccccc1Nc1nc(N)nc(CN2CCN(c3ccccc3)CC2)n1	none
CC(=O)N1CCN(C(=S)NC(=O)C23CC4CC(CC(C4)C2)C3)CC1	none
COc1cc(C)ccc1OCC(=O)Nc1ccc2c(c1)OCO2	none | Arr AP2 CP1 inactive | GST GSH counter inactive
CC(C)NC(=O)NC(=O)CSc1nnc(C(F)(F)F)n1C	Arr AP2 block 66.3 | Arr AP2 CP1 inactive | GST GSH counter inactive
O=c1[nH]n(Cc2ccccc2)c2ccccc12	Arr AP2 block 59.4 | Arr AP2 CP1 inactive | GST GSH counter inactive
Cc1ccc(S(=O)(=O)NC(C(=O)Oc2ccc3c(C)c(Cl)c(=O)oc3c2)c2ccccc2)cc1 (stereo unspecified)	none
O=C1C=CC(=O)c2c(O)c(N3CCN(CCO)CC3)c(Cl)c(O)c21	Arr AP2 block 79.9, OPRM1-OPRD1 ag 21.2 | Arr AP2 CP1 44.3 | GST GSH counter inactive
CCCn1c(SCC(=O)N2CCCCC2)nnc1C(C)C	Arr AP2 block 56.0 | Arr AP2 CP1 inactive | GST GSH counter inactive
Cc1ccc(C(=O)Nc2cc3c(cc2N2CCCCC2)n(C)c(=O)n3C)cc1	none | Arr AP2 CP1 inactive | GST GSH counter inactive
CC(C)CC1C(=O)N(Cc2cn(Cc3ccco3)nn2)CCS(=O)(=O)N1Cc1ccc(-c2ccccc2)cc1 (stereo unspecified)	none (no result: HTR5A ag ctr, Arr AP2 block, OPRM1-OPRD1 inv, HTR5A inv ag, OPRM1-OPRD1 ag)
Cc1ccnc(NC(=O)c2cccc(S(=O)(=O)N3CCCC3)c2)c1	Arr AP2 block 60 | Arr AP2 CP1 inactive | GST GSH counter inactive

Source: PubChem BioAssay (several laboratories)
